In brackets after ≈: the same amount, converted by molar mass.
Legend:
Candida albicans = assay: Minimum inhibitory concentration against Candida albicans; assay type: functional
Method in brief: (§1)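 Disk diffusion on YPG agar. Yeast suspension from 24 h YPG broth (C. albicans five isolates and Y. lipolytica at 28 °C, B. poitrasii at 37 °C) spread-plated. Filter disks carried a DMSO control or graded compound amounts from 1 mg/mL DMSO stock. Plates incubated 28 °C, 24 h. MIC taken as lowest concentration giving an inhibition zone; triplicate.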

Benjaminiella = assay: Minimum inhibitory concentration against Benjaminiella poitrassi; assay type: functional; method in brief: as §1
Yarrowia lipolytica = assay: Minimum inhibitory concentration against Yarrowia lipolytica; assay type: functional; method in brief: as §1
HEp-2 = assay: Antiproliferative activity against HEp-2 cells; assay type: functional, cell-based; conditions: Homo sapiens
Method in brief: (§2)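 MEM with 10% heat-inactivated FBS at 37 °C, 5% CO2. Cells seeded at 15 000/well and adhered 24 h. Treated in triplicate for 72 h with 0, 0.1, 1.0 or 10 μM compound from DMSO stock. MTT 1 mg/mL for 4 h at 37 °C, formazan dissolved in 2-propanol, OD 570 nm (630 nm reference). DMSO-only cells set as 100% growth.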

MCF7 = assay: In vitro antiproliferative activity against MCF-7 cells; assay type: functional, cell-based; conditions: Homo sapiens; method in brief: as §2

`C[C@H](CCC(=O)NCCNCCNC(=O)CC[C@H](C)[C@H]1CCC2C3C(C[C@@H](O)[C@@]21C)[C@@]1(C)CC[C@@H](O)CC1C[C@H]3O)[C@H]1CCC2C3C(C[C@@H](O)[C@@]21C)[C@@]1(C)CC[C@@H](O)CC1C[C@H]3O` (stereo partly drawn) was tested, and the MIC (Candida albicans) was 0.0113 µM (≈ 0.01 µg/mL), the MIC (Benjaminiella) was 0.0113 µM (≈ 0.01 µg/mL) and the MIC (Yarrowia lipolytica) was 0.0113 µM (≈ 0.01 µg/mL).
`C[C@H](CCC(=O)NCCNC(=O)CC[C@H](C)[C@H]1CCC2C3CCC4C[C@H](O)CC[C@]4(C)C3C[C@@H](O)[C@@]21C)[C@H]1CCC2C3CCC4C[C@H](O)CC[C@]4(C)C3C[C@@H](O)[C@@]21C` (stereo partly drawn) was tested, and the IC50 (HEp-2) was 2200 nM and the IC50 (MCF7) was 2200 nM.
Compound `C[C@@H]1C[C@@H]([C@H](O)CC2CC(=O)NC(=O)C2)C(=O)[C@@H](C)C1` [CYCLOHEXIMIDE] has an MIC (Candida albicans) of over 0.9 µM, an MIC (Benjaminiella) of 0.071 µM (≈ 0.02 µg/mL) and an MIC (Yarrowia lipolytica) of 0.106 µM (≈ 0.0298 µg/mL).
